# Activity calls are given as the source filed them. The calls are words filed in the database; no cut-off is given here.
# Key:
# [1] = molecular target: T1, Bromodomain-containing protein 4 (Homo sapiens, UniProt O60885); experiment: Inhibition of human His-tagged BRD4 BD1 (49 to 170 residues) at 30 uM using H-SGRGK(Ac)GGK(Ac)GLGK-(Ac)GGAK(Ac)RHRK(Biotin)-OH as substrate preincubated for 30 mins followed by substrate addition measured after 30 mins by TR-FRET assay relative to control
# Outline: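 BRD4 bromodomain 1 was tested using a TR-FRET assay kit. Percent inhibition was measured at a single concentration of 30, in triplicate, and reported as mean ± SD.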
# [2] = molecular target: T1, Bromodomain-containing protein 4; experiment: Inhibition of human His-tagged BRD4 BD1 (49 to 170 residues) using H-SGRGK(Ac)GGK(Ac)GLGK-(Ac)GGAK(Ac)RHRK(Biotin)-OH as substrate preincubated for 30 mins followed by substrate addition measured after 30 mins by TR-FRET assay
# [3] = (§1) Cytotoxicity against human HL60 cells assessed as decrease in cell viability after 24 hrs by MTT assay; format: functional, cell-based; conditions: HL-60, 24 h
# [4] = molecular target: T1, Bromodomain-containing protein 4; experiment: Inhibition of human BRD4 BD2 (342 to 460 residues) at 30 uM preincubated for 30 mins followed by substrate addition measured after 30 mins by TR-FRET assay relative to control
# Outline: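 BRD4 BD2 percent inhibition was measured at a single concentration of 30, in triplicate, and reported as mean ± SD.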
# [5] = molecular target: T1, Bromodomain-containing protein 4; experiment: Inhibition of human BRD4 BD2 (342 to 460 residues) at 30 uM preincubated for 30 mins followed by substrate addition measured after 30 mins by TR-FRET assay
# [6] = Cytotoxicity against human MV4-11 cells assessed as decrease in cell viability after 24 hrs by MTT assay; format: functional, cell-based; conditions: MV4-11, 24 h
# [7] = (§2) Cytotoxicity against human U937 cells assessed as decrease in cell viability after 24 hrs by MTT assay; format: functional, cell-based; conditions: U-937, 24 h
# [8] = tested on: HL-60; experiment: Induction of apoptosis in human HL60 cells assessed as necrotic cells at 5 uM by annexin V-FITC/propidium iodide staining-based flow cytometric analysis (reference value: 0.13%); format: functional
# [9] = tested on: HL-60; experiment: Induction of apoptosis in human HL60 cells assessed as caspase-3 cleavage at 1 to 10 uM after 24 hrs by Western blot method; format: functional, cell-based
# Outline: (§3)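 HL-60 cells were treated for 24 h. Lysates were then immunoblotted for Bax, Bcl-2, pro-caspase 3, active caspase 3 and Brd4.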
# [10] = tested on: HL-60; experiment: Induction of apoptosis in human HL60 cells assessed as downregulation of Bcl-2 expression at 1 to 10 uM after 24 hrs by Western blot method; format: functional, cell-based; outline: as §3
# [11] = tested on: HL-60; experiment: Induction of apoptosis in human HL60 cells assessed as viable cells at 1 uM by annexin V-FITC/propidium iodide staining-based flow cytometric analysis (reference value: 84.22%); format: functional; conditions: read-out: Activity
# [12] = tested on: HL-60; experiment: Induction of apoptosis in human HL60 cells assessed as viable cells at 10 uM by annexin V-FITC/propidium iodide staining-based flow cytometric analysis (reference value: 84.22%); format: functional; conditions: read-out: Activity
# [13] = tested on: HL-60; experiment: Induction of apoptosis in human HL60 cells assessed as necrotic cells at 10 uM by annexin V-FITC/propidium iodide staining-based flow cytometric analysis (reference value: 0.13%); format: functional
# [14] = tested on: HL-60; experiment: Induction of apoptosis in human HL60 cells assessed as early apoptotic cells at 1 uM by annexin V-FITC/propidium iodide staining-based flow cytometric analysis (reference value: 8.23%); format: functional
# [15] = tested on: HL-60; experiment: as §1; format: functional, cell-based
# [16] = Downregulation of BRD4 expression in human HL60 cells at 1 to 10 uM after 24 hrs by Western blot method; format: functional, cell-based; conditions: HL-60; outline: as §3
# [17] = tested on: HL-60; experiment: Induction of apoptosis in human HL60 cells assessed as viable cells at 5 uM by annexin V-FITC/propidium iodide staining-based flow cytometric analysis (reference value: 84.22%); format: functional; conditions: read-out: Activity
# [18] = tested on: HL-60; experiment: Induction of apoptosis in human HL60 cells assessed as early apoptotic cells at 10 uM by annexin V-FITC/propidium iodide staining-based flow cytometric analysis (reference value: 8.23%); format: functional
# [19] = tested on: HL-60; experiment: Induction of apoptosis in human HL60 cells assessed as necrotic cells at 1 uM by annexin V-FITC/propidium iodide staining-based flow cytometric analysis (reference value: 0.13%); format: functional
# [20] = tested on: HL-60; experiment: Induction of morphological changes in human HL60 cells at 1 to 10 uM after 24 hrs by Hoechst 33258 staining-based fluorescence microscopy; format: functional, cell-based
# Outline: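 HL-60 cells were cultured with different concentrations and stained with Hoechst 33258. Apoptotic nuclear morphology was examined under an inverted microscope.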
# [21] = Induction of apoptosis in human HL60 cells assessed as upregulation of Bax expression at 1 to 10 uM after 24 hrs by Western blot method; format: functional, cell-based; conditions: HL-60; outline: as §3
# [22] = tested on: HL-60; experiment: Induction of apoptosis in human HL60 cells assessed as late apoptotic cells at 5 uM by annexin V-FITC/propidium iodide staining-based flow cytometric analysis (reference value: 6.92%); format: functional
# [23] = tested on: HL-60; experiment: Induction of apoptosis in human HL60 cells assessed as late apoptotic cells at 10 uM by annexin V-FITC/propidium iodide staining-based flow cytometric analysis (reference value: 6.92%); format: functional
# [24] = tested on: U-937; experiment: as §2; format: functional, cell-based
# [25] = tested on: HL-60; experiment: Induction of apoptosis in human HL60 cells assessed as early apoptotic cells at 5 uM by annexin V-FITC/propidium iodide staining-based flow cytometric analysis (reference value: 8.23%); format: functional
# [26] = tested on: HL-60; experiment: Induction of apoptosis in human HL60 cells assessed as late apoptotic cells at 1 uM by annexin V-FITC/propidium iodide staining-based flow cytometric analysis (reference value: 6.92%); format: functional
smiles,measurement,setting,value
Cc1noc(C)c1NC(=O)c1ccccc1,inhibition,[1],< 20%
COc1cc(C(=O)Nc2c(C)noc2C)cc(-c2ccccc2)c1,IC50,[2],8.24 µM
same,IC50,[3],17.1 µM
same,inhibition,[1],64.5%
same,inhibition,[4],36.3%
same,IC50,[5],> 20 µM
same,IC50,[6],19.2 µM
same,IC50,[7],> 20 µM
O=C1CCN(C(=O)c2ccccc2)c2ccccc2N1,inhibition,[1],32.4%
CC1C(=O)Nc2ccccc2N1C(=O)c1cccc(-c2ccccc2)c1 (stereo not drawn),IC50,[2],7.42 µM
same,IC50,[3],11.4 µM
same,inhibition,[1],72.4%
same,inhibition,[4],23.1%
same,IC50,[5],> 20 µM
same,IC50,[6],13.2 µM
same,IC50,[7],> 20 µM
Cc1noc(C)c1NC(=O)c1ccc2ccccc2c1,inhibition,[1],23.1%
Cc1noc(C)c1NC(=O)c1cccnc1,inhibition,[1],32.6%
O=C1CCCc2c1ccn2C(=O)c1ccccc1,inhibition,[1],< 20%
Cc1noc(C)c1NC(=O)c1cccc(-c2ccccc2)c1,inhibition,[1],46.2%
COc1cc(OC)c2c(=O)[nH]c(-c3cc(C)c(OCCO)c(C)c3)nc2c1 [APABETALONE],IC50,[3],> 20 µM
same,IC50,[6],> 20 µM
same,IC50,[7],> 20 µM
O=C1CCN(C(=O)c2cccnc2)c2ccccc2N1,inhibition,[1],45.2%
O=C1CCN(C(=O)c2cccc(-c3ccccc3)c2)c2ccccc2N1,IC50,[2],1.25 µM
same,Activity,[8],0.9%
same,Activity,[9],Active
same,Activity,[10],Active
same,viability at 1 µM,[11],81.4%
same,viability at 10 µM,[12],34.9%
same,Activity,[13],1.96%
same,Activity,[14],10.15%
same,Activity,[15],Dose-dependent effect
same,IC50,[3],4.02 µM
same,Activity,[16],Active
same,inhibition,[1],96.1%
same,viability at 5 µM,[17],45%
same,Activity,[18],17.73%
same,Activity,[19],0.11%
same,Activity,[20],Active
same,inhibition,[4],54.2%
same,IC50,[5],11.2 µM
same,Activity,[21],Active
same,Activity,[22],32.51%
same,Activity,[23],45.46%
same,IC50,[6],4.21 µM
same,IC50,[7],> 20 µM
same,Activity,[24],Dose-dependent effect
same,Activity,[25],21.63%
same,Activity,[26],8.32%
O=C1CCCc2c1ccn2C(=O)c1ccc2ccccc2c1,inhibition,[1],23.1%
Cc1sc2c(c1C)C(c1ccc(Cl)cc1)=N[C@@H](CC(=O)OC(C)(C)C)c1nnc(C)n1-2,IC50,[3],5.3 µM
same,IC50,[6],6.4 µM
same,IC50,[7],> 20 µM
O=C1CCCc2c1ccn2C(=O)c1cccc(-c2ccccc2)c1,inhibition,[1],32.1%
COc1cc(C(=O)n2ccc3c2CCCC3=O)cc(-c2ccccc2)c1,inhibition,[1],22.8%
COc1cc(C(=O)N2c3ccccc3NC(=O)C2C)cc(-c2ccccc2)c1 (stereo not drawn),IC50,[2],6.25 µM
same,IC50,[3],9.25 µM
same,inhibition,[1],88.7%
same,inhibition,[4],36.2%
same,IC50,[5],> 20 µM
same,IC50,[6],17.6 µM
same,IC50,[7],> 20 µM
COc1ccccc1S(=O)(=O)Nc1ccc2c(c1)CN(C)C(=O)N2,IC50,[3],2.19 µM
same,IC50,[6],7.75 µM
same,IC50,[7],> 20 µM
CC1C(=O)Nc2ccccc2N1C(=O)c1ccccc1 (stereo not drawn),inhibition,[1],< 20%
O=C1CCN(C(=O)c2ccc3ccccc3c2)c2ccccc2N1,inhibition,[1],25.3%
CC1C(=O)Nc2ccccc2N1C(=O)c1cccnc1 (stereo not drawn),inhibition,[1],< 20%
O=C1CCCc2c1ccn2C(=O)c1cccnc1,inhibition,[1],34.2%
CC1C(=O)Nc2ccccc2N1C(=O)c1ccc2ccccc2c1 (stereo not drawn),inhibition,[1],< 20%
COc1cc(C(=O)N2CCC(=O)Nc3ccccc32)cc(-c2ccccc2)c1,IC50,[2],2.74 µM
same,IC50,[3],8.24 µM
same,inhibition,[1],88.8%
same,inhibition,[4],67.1%
same,IC50,[5],9.14 µM
same,IC50,[6],9.61 µM
same,IC50,[7],18.2 µM

# — ChEMBL document CHEMBL3856216, “Development of 4,5-dihydro-benzodiazepinone derivatives as a new chemical series of BRD4 inhibitors” (Eur J Med Chem, 2016)
